# Screens (PubChem BioAssay)
# FN deposit inh: fibronectin deposition inhibition; 0.086% of 350,000 active; inhibition, % at 12.6 µM; AH1F fibroblasts, Alexa488-fibronectin deposition fluorescence, overnight;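 active = mean inhibition across replicates of 30% or more, regardless of how many single replicates reach that level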;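 also: positive control wells lacked labelled fibronectin entirely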
#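 Assay system: AH1F fibroblast monolayer, labelled fibronectin deposition. Amount: 10000 cells per well. Also added: labelled fibronectin 24 nM. Compound: single-point pinned compound. Incubation: cell attachment 1 h, compound and FN exposure overnight. Detection: fluorescence after three HBSS washes, excitation 485 nm, emission 525 nm. Read-out: inhibition of fibronectin deposition signal.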
# ERp5 inh: inhibitors of human ERp5; ERp5 insulin aggregation, absorbance 650 nm, 90 min; inhibition, % at 9.99 µM; 0.05% of 350,000 active;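 active = mean replicate inhibition above about 25%, with every replicate also reaching it, limit read from the data, passing the limit was not always enough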
# Target sequence (Q15084 whole entry, looked up): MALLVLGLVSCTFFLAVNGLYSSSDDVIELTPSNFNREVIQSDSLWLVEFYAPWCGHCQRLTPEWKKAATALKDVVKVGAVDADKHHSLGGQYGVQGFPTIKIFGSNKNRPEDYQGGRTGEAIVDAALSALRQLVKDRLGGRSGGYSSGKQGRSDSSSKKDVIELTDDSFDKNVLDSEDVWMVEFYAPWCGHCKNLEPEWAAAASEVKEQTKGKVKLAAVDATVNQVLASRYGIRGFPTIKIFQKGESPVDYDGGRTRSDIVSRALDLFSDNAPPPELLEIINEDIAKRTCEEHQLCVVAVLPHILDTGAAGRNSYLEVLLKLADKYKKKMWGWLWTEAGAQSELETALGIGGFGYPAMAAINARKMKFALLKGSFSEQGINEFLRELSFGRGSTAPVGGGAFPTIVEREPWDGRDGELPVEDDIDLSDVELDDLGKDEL
# PDI inh: PDI (human) enzyme inhibition; P07237; PDI insulin aggregation turbidity, A650, 90 min; inhibition, % at 10 µM; 0.052% of 350,000 active; AID 588391;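 active = mean inhibition across replicates of 30% or more, whatever share of single replicates reach that level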
# FGF22 binding: binders of recombinant human FGF22 by thermal shift; SYPRO orange fluorescence; percent of sucrose octasulfate shift, DMSO zero; 1.5% of 340,000 active; activity (Tm shift, normalised), % at 9.99 µM; Q9HCT0;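 active = mean Tm shift, scaled 0 neutral to 100 positive control, at about 1.3% or above, every replicate too, limit read from the data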
# Target sequence (Q9HCT0 whole entry, looked up): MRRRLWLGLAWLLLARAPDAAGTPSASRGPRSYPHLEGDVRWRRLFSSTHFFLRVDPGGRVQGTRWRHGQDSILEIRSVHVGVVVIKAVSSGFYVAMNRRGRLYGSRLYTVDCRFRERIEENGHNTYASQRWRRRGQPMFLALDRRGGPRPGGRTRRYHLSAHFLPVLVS
# ARNT-TACC3 inh: disruptors of human ARNT/TACC3 interaction; Q9Y6A5; 0.66% of 390,000 active; inhibition, % at 9.99 µM; AlphaScreen His-ARNT PAS-B/GST-TACC3 binding, luminescence; TACC3 fragment carries E629A point mutation;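 active = mean inhibition of replicates at least 50% and at least half of replicates each reaching 50%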;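 also: 0% = complete ARNT plus TACC3 wells and 100% = ARNT alone without TACC3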
# MLL AF4-AF9 inh: MLL-AF4/AF9 protein interaction inhibition; AlphaScreen, biotin-AF4 peptide binding to FLAG-AF9; P42568; inhibition, % at 10 µM; 0.47% of 350,000 active;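 active = every replicate reaching a set inhibition limit, whatever the replicate mean, cut at about 25% in these data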;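 also: 0% = plate neutral control median and 100% = total signal loss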
# An asterisk follows results filed as active; nt = no result given; ! = not active in a repeat. Most compounds without a hit are left out; they make up all but 2.1% or so of the library.
SMILES,FN deposit inh,ERp5 inh,PDI inh,FGF22 binding,ARNT-TACC3 inh,MLL AF4-AF9 inh
CCCN1[C@H](C(=O)N[C@@H](C)c2ccccc2)[C@@H](CO)[C@@H]2Cn3c(ccc(-c4ccccc4)c3=O)[C@@H]21,nt,0,nt,0,1,3
CCN(CC)c1ccc2nc3ccc(N)cc3[n+](-c3ccccc3)c2c1,8,-9,4,-1,26,50*
COc1cc(C(=O)Oc2c(CN3CCOCC3)cc(Cl)c3cccnc23)cc(OC)c1OC,nt,nt,2,nt,70*,nt
Cc1cccc(CSCCNC(=O)CCSc2ccccc2)c1,3,0,5,44*,nt,-2
CCCC[n+]1c(C)sc2ccc(C)cc21,-12,0,-5,43*,0,-17
CC(NC(=O)COC(=O)c1nc(Cl)ccc1Cl)c1ccccc1 (centres undefined),5,1,1,44*,0,3
COc1cc(CNCCCN2CCOCC2)ccc1OCC(=O)NC(C)(C)C,5,-1,3,44*,nt,-2
O=C(NN=C1CCC(=NNC(=O)c2ccccn2)CC1)c1ccccn1,-5,4,-3,43,66*,3
COc1ccccc1S(=O)(=O)N[C@@H]1C=C[C@@H](CC(=O)NCc2cc(F)cc(F)c2)O[C@H]1CO,nt,1,nt,0,3,-3
NS(=O)(=O)c1ccc(CCNC(=O)COC(=O)Cc2ccc([N+](=O)[O-])cc2)cc1,4,-1,-3,0,-4,-1
CN1CCN(CC(=O)N/N=C/c2ccc(F)c(F)c2)CC1,0,nt,-4,nt,-2,nt
CC(C)NC(=O)Nc1ccc2c(c1)C(=O)N([C@@H](C)CO)C[C@@H](C)[C@H](CN(C)C(=O)NC(C)C)OCCCC[C@H](C)O2,-11,4,nt,1,-5,-5
C[C@@H]1CN([C@H](C)CO)C(=O)c2cccc(NC(=O)C3CC3)c2O[C@@H]1CN(C)Cc1ccncc1,nt,-4,nt,0,13,-5
COc1ccc2[nH]c(CN3CCN(CC(C)C)C(CCO)C3)c(C)c2c1 (centres undefined),-4,-2,4,43*,-13,-6
COc1ccc2c3c(n(C)c2c1)[C@H](CO)NCC31CN(Cc2cc(-c3ccccc3)on2)C1,13,-2,nt,0,nt,40*
O=C(NC1CCCC1)N1CCCCN2[C@@H](CO)[C@@H](c3ccc(/C=C/c4ccccc4)cc3)[C@@H]2C1,nt,0,nt,-1,16,28*
CNC[C@@H]1OCCCC[C@@H](C)Oc2ccc(NS(=O)(=O)c3ccc(OC)cc3)cc2C(=O)N([C@H](C)CO)C[C@@H]1C,nt,-2,nt,0,-9,-2
NC(=NCCc1ccccc1)NS(=O)(=O)c1cccs1,-6,3,-8,43*,nt,-2
CCc1nnc(NS(=O)(=O)c2ccc(NC(=O)c3ccccc3OC)cc2)s1,2,0,2,0,0,-2
CCC(=O)NNC(=S)NC(=O)c1ccc(C)cc1,-5,-4,-2,0,38,-1
COc1ccc(NC(=O)N(C)C[C@@H]2OCCCC[C@H](C)Oc3ccc(NS(=O)(=O)c4ccccc4)cc3C(=O)N([C@H](C)CO)C[C@H]2C)cc1,0,-7,nt,-1,-2,4
CC(C)(C)c1ccc(/C=N/N2C(=O)CSC2=S)cc1,0,4,0,0,9,0
C[C@]12c3[nH]c4ccc(Cl)cc4c3CCN1C(=O)[C@@H](CC(=O)NCc1ccco1)C[C@@H]2C(=O)N1CCCCC1,34*,-3,1,-1,2,6
CC(C)CNC(=O)COC(=O)CCC(=O)c1cccs1,5,-2,7,43*,nt,-7
COCC(=O)OCC(=O)N1N=C(c2ccc(Cl)cc2)CC1c1ccco1 (centres undefined),0,3,-8,44*,20,-2
SMILES,FN deposit inh,ERp5 inh,PDI inh,FGF22 binding,ARNT-TACC3 inh,MLL AF4-AF9 inh
COC(=O)C1CC(O)CN1C(=O)Nc1cccc(C(F)(F)F)c1 (centres undefined),0,3,0,43*,3,1
COc1ccccc1NC(=O)N[C@@H]1CC[C@H](CCNS(=O)(=O)c2ccc(F)cc2)O[C@@H]1CO,nt,1,nt,0,-4,1
C[C@@H]1CN([C@H](C)CO)C(=O)c2cc(-c3ccncc3)cnc2O[C@H]1CN(C)Cc1cccnc1,-8,-5,nt,0,-1,-5
O=C(C[C@@H]1CC[C@H](NC(=O)c2cnccn2)[C@@H](CO)O1)NCc1ccccc1F,8,1,nt,0,-8,0
CCOC(=O)Cc1nnc(NC(=O)c2ccccc2OCC)s1,nt,nt,0,nt,-8,nt
Fc1ccc(/C=N/Nc2ccccn2)cc1,0,2,0,44*,nt,6
CCCCCCCCn1ccc(=N)cc1,-3,4,5,0,-1,-3
C[C@H]1CN([C@@H](C)CO)C(=O)Cc2cc(NS(=O)(=O)c3cccs3)ccc2O[C@H]1CN(C)S(=O)(=O)c1ccc(F)cc1,3,-6,nt,0,nt,-5
Cc1cccc(Oc2ncnc(N)c2[N+](=O)[O-])c1C,-3,-2,-11,0,-32,-2
O=C1CSC(=S)N1N=Cc1ccc(Cl)s1,3,-9,-4,0,61*,0
COc1ccc(N2CCN(C(=O)CN3CCN(c4nc(-c5ccc(F)cc5)cs4)CC3)CC2)cc1,-4,-1,-8,0,8,27*
O=C(C[C@H]1CC[C@H]2[C@@H](COC[C@H](O)CN2Cc2cocn2)O1)NCc1cccc(F)c1,-2,-1,nt,0,-5,0
COc1ccc2c3c([nH]c2c1)[C@@H](CO)N(C(=O)c1ccc(F)cc1)CC31CCN(C(=O)Nc2cccc(F)c2)CC1,nt,63*,nt,0,nt,3
CCCCOc1ccc(C(=O)Oc2cc(C)[nH]c(=O)c2[N+](=O)[O-])cc1,1,3,0,0,46*,-2
O=C(Nc1ccc(F)cc1)c1nc(S(=O)(=O)Cc2ccccc2)ncc1Cl,-1,8,2,0,-3,-9
O=C(N/N=C/c1sc(N2CCOCC2)nc1-c1ccccc1)c1ccccc1O,-4,nt,9,nt,nt,nt
